# Data: publication PMC11182071 (Journal of Enzyme Inhibition and Medicinal Chemistry, 2024)
# Tests used:
# α-glucosidase = experiment: α-Glucosidase inhibition assay; format: biochemical, yeast; conditions: for α-glucosidase inhibition (% at 50 μM): mean ± SD, n=3
# PTP1B [1] = biological target: T1, PTP1B (Homo sapiens, UniProt P18031); experiment: Protein tyrosine phosphatase 1B inhibition assay; format: biochemical; conditions: for inhibition at 50 µM: read-out: PTP1B inhibition (% at 50 μM)
# T1 sequence (P18031 1-435): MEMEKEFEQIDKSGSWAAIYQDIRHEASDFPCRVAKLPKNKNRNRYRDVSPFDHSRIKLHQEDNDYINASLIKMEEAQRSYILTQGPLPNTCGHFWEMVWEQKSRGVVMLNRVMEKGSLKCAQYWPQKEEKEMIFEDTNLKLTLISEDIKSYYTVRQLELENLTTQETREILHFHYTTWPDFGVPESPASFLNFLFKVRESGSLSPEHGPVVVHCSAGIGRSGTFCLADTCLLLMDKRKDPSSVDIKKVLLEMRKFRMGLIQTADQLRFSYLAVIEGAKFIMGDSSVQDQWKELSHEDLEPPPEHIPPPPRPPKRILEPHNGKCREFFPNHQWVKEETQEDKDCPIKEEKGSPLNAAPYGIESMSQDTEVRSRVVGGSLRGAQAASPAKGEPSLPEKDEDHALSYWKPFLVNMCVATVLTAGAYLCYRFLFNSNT
# α-amylase = biological target: T2, α-amylase (Sus scrofa, UniProt P00690); experiment: α-amylase inhibition assay; format: biochemical, porcine; conditions: read-out: α-amylase inhibition (% at 250 μM)
# T2 sequence (P00690 16-511): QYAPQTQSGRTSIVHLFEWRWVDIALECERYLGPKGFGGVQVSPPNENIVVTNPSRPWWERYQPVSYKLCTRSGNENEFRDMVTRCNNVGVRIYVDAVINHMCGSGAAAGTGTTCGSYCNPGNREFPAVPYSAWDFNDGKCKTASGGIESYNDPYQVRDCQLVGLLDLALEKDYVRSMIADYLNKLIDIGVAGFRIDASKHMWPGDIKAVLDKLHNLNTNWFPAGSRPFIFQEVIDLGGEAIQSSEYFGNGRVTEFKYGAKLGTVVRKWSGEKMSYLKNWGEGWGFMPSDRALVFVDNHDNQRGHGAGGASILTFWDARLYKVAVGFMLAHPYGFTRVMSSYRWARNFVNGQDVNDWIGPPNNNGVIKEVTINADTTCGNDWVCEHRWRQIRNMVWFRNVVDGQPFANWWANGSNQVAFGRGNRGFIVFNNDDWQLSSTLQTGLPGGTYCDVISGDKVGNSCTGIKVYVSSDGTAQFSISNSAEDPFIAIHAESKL
# PTP1B [2] = biological target: T1, PTP1B; experiment: PTP1B inhibition kinetic assay; format: biochemical
# Outline: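 PTP1B at 100 nM reacted with p-nitrophenyl phosphate at 1, 2, 5 and 10 mM and test compound at 0, 0.5, 1.0 and 5.0 μM. Absorbance read every 3 min. Velocity taken from the time–Δabs plot. Inhibition mode from Lineweaver-Burk double-reciprocal plots; Ki from Dixon plots. Triplicate.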
# [3] = system: insulin-resistant HepG2 cells; experiment: In vitro glucose consumption assay in insulin-resistant HepG2 cells; format: cell-based, human; conditions: 24 h treatment; vs model group
# Outline: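 HepG2 seeded in 6-well plates at 1 × 10^5 cells/well for 24 h. Serum-starved 2 h, then made insulin-resistant with 1 × 10−6 mol/l insulin for 48 h at 37 °C, 5% CO2. Groups: control, model, low/middle/high dose of free or liposomal test compound (top 100 μg/mL), blank liposome. After 24 h treatment, medium glucose measured by glucose oxidase kit; consumption = blank-well minus sample-well glucose. Mean ± SD, n = 3.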
# Solubility observations = format: physicochemical; conditions: medium not stated
SMILES,α-glucosidase inhibition (% at 50 μM) (α-glucosidase),inhibition at 50 µM (PTP1B [1]),inhibition at 250 µM (α-amylase),also measured
"C[C@H]1O[C@H](O[C@H]2[C@H](O)[C@@H](O)[C@@H](O[C@H]3[C@H](O)[C@@H](O)C(O)O[C@@H]3CO)O[C@@H]2CO)[C@H](O)[C@@H](O)[C@@H]1N[C@H]1C=C(CO)[C@@H](O)[C@H](O)[C@H]1O (stereo partly drawn) [Acarbose, reference compound]",96.51 ± 0.02%,–,–,–
"CC(C)=C1CC=C([C@H]2CC[C@]3(C)[C@@H]2CC[C@@H]2C4=C(CC[C@]23C)C(C)(C)[C@@H]2CC[C@H]4O2)C1=O [Compound 4, gypensapogenin A]",25.80 ± 0.71%,65.9 ± 1.69%,31.81 ± 0.02%,–
"CC(C)=C1CC([C@H]2CC[C@]3(C)[C@@H]2CC[C@@H]2C4=C(CC[C@]23C)C(C)(C)[C@@H]2CC[C@H]4O2)=CC1=O [Compound 5, gypensapogenin B]",25.55 ± 1.75%,67.1 ± 1.33%,–,–
"CC(C)=C1CC=C([C@H]2CC[C@]3(C)[C@@H]2CC[C@@H]2[C@@]4(C)CC[C@H](O)C(C)(C)[C@@H]4CC[C@]23C)C1=O [Compound 6, gypensapogenin C]",24.64 ± 0.65%,78.9 ± 0.87%,–,–
"CC(C)=C[C@H]1C=C([C@H]2CC[C@]3(C)[C@@H]2CC[C@@H]2[C@@]4(C)CC[C@H](O)C(C)(C)[C@@H]4CC[C@]23C)C(=O)O1 [Compound 7, gypensapogenin D]",61.94 ± 1.54%,83.49 ± 0.62%,11.6 ± 1.24%,"IC50 (PTP1B [1]): 8.17 ± 0.63 µM; IC50 (α-glucosidase; read-out: α-glucosidase IC50, mean ± SD of three replications): 27.15 ± 0.17 µM; Ki (PTP1B [2]): 4.29 µM; Inhibition type against PTP1B (Lineweaver-Burk plot) (PTP1B [2]; Lineweaver-Burk double reciprocal plot): competitive inhibitors; Glucose consumption in insulin-resistant HepG2 cells [3]: did not improve the reduction of glucose consumption; Solubility (Solubility observations): poorly solubility"
"[Na+].[Na+].[Na+].[O]=[V]([O-])([O-])[O-] [Na3VO4, reference compound]",–,–,–,"PTP1B inhibition (% at 50 μM) (PTP1B [1]; 50 μM, mean ± SD, n=3): 98.07 ± 0.51%"
